ChEMBL document CHEMBL3853338 (Bioorg Med Chem Lett, 2016)
Calls of active or inactive are those of the source. The rule behind the calls is not given here.

Key:
[1] = Fraction unbound in mouse brain assessed as compound level in insoluble tissue fraction at 10 uM after 1 hr by LC-MS/MS analysis; assay type: ADME, tissue-based; conditions: in the assay text read “soluble supernatant fraction” for “insoluble tissue fraction”
Method in brief: (§1)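 Compound at 10 µM incubated 1 h at 37 °C with homogenized mouse brain tissue in HBSS (1% final DMSO); after centrifugation, percent of compound in insoluble tissue fraction and soluble supernatant determined by LC–MS/MS.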

[2] = AUC in Sprague-Dawley rat plasma at 10 mg/kg, iv after 30 to 180 mins by LC-MS/MS analysis; assay type: ADME, organism-based; conditions: in vivo
Method in brief: (§2)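 Healthy male Sprague Dawley rats, n = 3 per time point, given 10 mg/kg IV; brain and plasma sampled at 30, 90 and 180 min post dose; drug levels by LC–MS/MS (plasma ng/ml, brain ng/g). AUC summed from straight-line segments joining the three time points.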

[3] = Drug level in Sprague-Dawley rat brain at 10 mg/kg, iv after 180 mins by LC-MS/MS analysis; assay type: ADME, organism-based; conditions: read-out: Drug uptake; method in brief: as §2
[4] = Plasma concentration in Sprague-Dawley rat plasma at 10 mg/kg, iv after 30 mins by LC-MS/MS analysis; assay type: ADME, organism-based; method in brief: as §2
[5] = Plasma concentration in Sprague-Dawley rat plasma at 10 mg/kg, iv after 90 mins by LC-MS/MS analysis; assay type: ADME, organism-based; method in brief: as §2
[6] = Ratio of temozolomide AUC to compound AUC for drug level in brain of Sprague-Dawley rat; assay type: ADME; conditions: in vivo
U-87MG ATCC [7] = assay: Induction of DNA alkylation in human U87MG cells assessed as increase in O6-MedG formation at 10 uM after 3 hrs by LC-MS/MS analysis; assay type: cell-based
Method in brief: (§3)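 U87 MG cells incubated with 10 or 100 µM for 3 h at 37 °C, washed, lysed; genomic DNA isopropanol-extracted, hydrolysed 30 min at 37 °C with nuclease P1 and alkaline phosphatase (ammonium acetate/ZnCl2, pH 5.3); [H]O6-MedG internal standard added; O6-MedG peak area by LC–MS/MS.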

[8] = Ratio of AUC in brain to plasma of Sprague-Dawley rat at 10 mg/kg, iv after 30 to 180 mins by LC-MS/MS analysis; assay type: ADME, organism-based; conditions: read-out: Ratio AUC
Method in brief: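 Male Sprague Dawley rats (n = 3 per time point) dosed IV at 10 mg/kg; brain and plasma taken 30, 90, 180 min after dosing and assayed by LC–MS/MS; three-point linear-segment AUCs computed; ratio = AUCbrain divided by AUCplasma.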

[9] = Drug level in Sprague-Dawley rat brain at 10 mg/kg, iv after 90 mins by LC-MS/MS analysis; assay type: ADME, organism-based; conditions: read-out: Drug uptake; method in brief: as §2
[10] = AUC in Sprague-Dawley rat brain at 10 mg/kg, iv after 30 to 180 mins by LC-MS/MS analysis; assay type: ADME, organism-based; method in brief: as §2
[11] = Plasma concentration in Sprague-Dawley rat plasma at 10 mg/kg, iv after 180 mins by LC-MS/MS analysis; assay type: ADME, organism-based; method in brief: as §2
[12] = Drug level in mouse brain assessed as compound level in soluble tissue fraction at 10 uM after 1 hr by LC-MS/MS analysis; assay type: ADME, tissue-based; method in brief: as §1
[13] = Drug level in Sprague-Dawley rat brain at 10 mg/kg, iv after 30 mins by LC-MS/MS analysis; assay type: ADME, organism-based; conditions: read-out: Drug uptake; method in brief: as §2
U-87MG ATCC [14] = assay: Antitumor activity against human U87MG cells orthotopically xenografted in Harlan nude mouse brain assessed as increase in mouse survival at 50 umol/kg, iv administered once daily for 5 days; assay type: functional, organism-based
Method in brief: (§4)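 Orthotopic model: one million luciferase-expressing U87 MG cells surgically implanted into brains of female Harlan nude mice; dosing from day 26 (mean tumor 10.1 mm3), IV in 50% PEG400, once daily ×5; vehicle group dosed IV. Tumor volume by MRI, body weight and mortality tracked; survival followed to day 63, log-rank Mantel–Cox test.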

U-87MG ATCC [15] = assay: Antitumor activity against human U87MG cells orthotopically xenografted in Harlan nude mouse brain assessed as induction of slow tumor growth at 50 umol/kg, iv administered once daily for 5 days; assay type: functional, organism-based; method in brief: as §4
[16] = Ratio of AUC in brain to plasma of Sprague-Dawley rat administered as single dose
[17] = Drug level in rat brain at 103 umol/kg, iv measured 3 hrs post dose by LC-MS/MS analysis; assay type: ADME, organism-based; conditions: in vivo
Method in brief: (§5)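 Rats (n = 1 per compound per dose) dosed IV at 10, 20 and 40 mg/kg; brain collected 3 h post dose; brain drug concentration and O6-MedG (peak area) measured by LC–MS/MS.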

Rattus norvegicus = assay: Increase in O6-MedG formation in rat brain at 51.5 to 206 umol/kg, iv measured 3 hrs post dose by LC-MS/MS analysis; assay type: functional, organism-based; method in brief: as §5
U-87MG ATCC [18] = assay: Induction of DNA alkylation in human U87MG cells assessed as increase in N7-MedG formation after 3 hrs by LC-MS/MS analysis; assay type: cell-based
U-87MG ATCC [19] = assay: Induction of DNA alkylation in human U87MG cells assessed as increase in O6-MedG formation at 10 to 100 uM after 3 hrs by LC-MS/MS analysis; assay type: cell-based; method in brief: as §3
[20] = Ratio of AUC in human brain to plasma by reversed-phase HPLC analysis
[21] = Drug level in rat brain at 106 umol/kg, iv measured 3 hrs post dose by LC-MS/MS analysis; assay type: ADME, organism-based; conditions: in vivo; method in brief: as §5
[22] = Cytotoxicity against human U87MG cells assessed as inhibition of cell growth at 100 uM after 72 hrs by MTS assay; assay type: functional, U-87MG ATCC; conditions: U-87 MG, read-out: GI
Method in brief: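 U87 MG cells exposed to 100 µM compound for 72 h; growth read by MTS CellTiter 96 assay; treated-cell mean growth (n = 3) divided by vehicle-treated growth (n = 3, set to 100%); SD of three replicates.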

Row | fraction unbound at 1 h, 10 µM [1] | AUC [2] | concentration at 3 h [3] | concentration at 0.5 h [4] | concentration at 1.5 h [5] | Ratio AUC [6] | Kp [8] | concentration at 1.5 h [9] | AUC [10] | concentration at 3 h [11] | Drug uptake [12] | concentration at 0.5 h [13] | SMILES | Activity (U-87MG ATCC [19]) | further results
1 | 0.03 | 1070 ng·h/g | 3570 ng/g | 531 ng/mL | 438 ng/mL | 0.5 | 10.4 | 4830 ng/g | 11200 ng·h/mL | 347 ng/mL | 3% | 4950 ng/g | Cn1nnc2c(C(=O)N3CCc4c(n(C5CC5)c5c(Cl)cc(Cl)cc45)C3)ncn2c1=O |  | Activity (U-87MG ATCC [7]): Active
2 | 0.5 |  | 912 ng/g | 12800 ng/mL | 6480 ng/mL |  | 0.34 | 2300 ng/g |  | 3100 ng/mL | 50% | 4210 ng/g | Cn1nnc2c(C(N)=O)ncn2c1=O [TEMOZOLOMIDE] | Dose-dependent effect | Activity (U-87MG ATCC [14]): Active; Activity (U-87MG ATCC [15]): Active; Kp [16]: 35; Drug uptake [17]: Active; Activity (Rattus norvegicus): Active; Activity (U-87MG ATCC [18]): Active; Kp [20]: 20
3 | 0.48 |  |  |  |  |  |  |  |  |  | 48% |  | NC(=O)c1[nH]cnc1N |  | 
4 | 0.11 | 386 ng·h/g | 47.5 ng/g | 399 ng/mL | 123 ng/mL | 10.8 | 1.36 | 162 ng/g | 525 ng·h/mL | 43.7 ng/mL | 11% | 574 ng/g | CN1CCc2c(n(CCNC(=O)c3ncn4c(=O)n(C)nnc34)c3ccc(Cl)cc23)C1 |  | 
5 | 0.01 |  |  |  |  |  |  |  |  |  | 1% |  | Cc1ccc2c(c1)c1c(n2C)CN(C(=O)c2nc[nH]c2N)CC1 |  | 
6 |  | 998 ng·h/g | 32.7 ng/g | 1090 ng/mL | 302 ng/mL | 7.5 | 0.75 | 142 ng/g | 750 ng·h/mL | 99.2 ng/mL |  | 1100 ng/g | Cc1ccc2[nH]c3c(c2c1)CN(CCNC(=O)c1ncn2c(=O)n(C)nnc12)CC3 | Active | 
7 |  | 959 ng·h/g | 101 ng/g | 850 ng/mL | 387 ng/mL | 8.9 | 0.67 | 243 ng/g | 638 ng·h/mL | 67.1 ng/mL |  | 517 ng/g | Cc1ccc2c(c1)c1c(n2CCNC(=O)c2ncn3c(=O)n(C)nnc23)CCN(C)C1 | Active | 
8 | 0.07 |  |  |  |  |  |  |  |  |  | 7% |  | CN1CCc2c(n(CCNC(=O)c3nc[nH]c3N)c3ccc(Cl)cc23)C1 |  | 
9 |  | 4890 ng·h/g | 401 ng/g | 3630 ng/mL | 2140 ng/mL | 1.4 | 0.82 | 1700 ng/g | 4010 ng·h/mL | 539 ng/mL |  | 3150 ng/g | Cc1ccc2c(c1)c1c(n2C)CCN(CCNC(=O)c2ncn3c(=O)n(C)nnc23)C1 | Active | 
10 | 0.02 | 650 ng·h/g | 372 ng/g | 483 ng/mL | 256 ng/mL | 2.3 | 3.79 | 945 ng/g | 2470 ng·h/mL | 119 ng/mL | 2% | 2020 ng/g | Cc1ccc2c(c1)c1c(n2C)CN(C(=O)c2ncn3c(=O)n(C)nnc23)CC1 | Active | Drug uptake [21]: Active; inhibition of growth at 100 µM [22]: 27.3%
11 | 0.01 |  |  |  |  |  |  |  |  |  | 1% |  | Nc1[nH]cnc1C(=O)N1CCc2c(n(C3CC3)c3c(Cl)cc(Cl)cc23)C1 |  | 
